Test results published in ChEMBL document CHEMBL4513216, “Probing the Open Global Health Chemical Diversity Library for Multistage-Active Starting Points for Next-Generation Antimalarials” (ACS Infect Dis, 2020).

Assay: Toxicity liver stage against HepG2, at 10uM
Format: cell-based
Parameters: test concentration 10 uM, cell line HepG2-A16-CD81EGFP
Details: human, HepG2-A16-CD81EGFP cells; read-out: INHIBITION
How it was run: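 Uninfected HepG2-A16-CD81EGFP cells, 3 × 10^3 per well, 1536-well, plated on prespotted compound at 10 μM final, parasite-free screening media added to match infected plates; puromycin 10 μM positive, DMSO 0.5% negative; run in parallel with 48 h PbLuc assay at 37 °C, 5% CO2; viability by CellTiter-Glo luminescence, normalized to controls.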

SMILES | cytotoxicity at 10 µM [%]
CNC(=O)CCN1CCC(c2nnc(Cn3cccn3)n2C2CC2)CC1 | 1.53
c1ccc(OCCNC2CCN(c3ncccn3)CC2)cc1 | 1.85
CCc1cc(N2CCS(=O)(=O)CC2)n2nc(C)c(C)c2n1 | -4.02
CN(Cc1ccc(F)cc1)Cc1nc(-c2cnccn2)no1 | 1.27
O=C(CCN1CCCC1=O)Nc1cnn(-c2ccccc2Cl)c1 | 5.65
COc1cccc(CCC(=O)N2CCCCC2Cn2cccn2)c1 (stereo unspecified) | -11.3
Cn1nc(Cl)cc1C(=O)N1CCC(C(=O)c2nc3ccccc3s2)CC1 | 3.34
c1c[nH]c(-c2cn(CCSc3cnn[nH]3)nn2)n1 | -47.5
CN(C)C(=O)CN1CCC(c2cncc(-c3cccc(Cl)c3)n2)CC1 | -33.3
CCOc1cccc(CNC(=O)N2CCC(Cc3cnn(C)c3)C2)c1 (stereo unspecified) | -3.16
O=C(NCC1CCN(c2ccncc2)CC1)C(O)c1ccccc1 (stereo unspecified) | 8.15
CCS(=O)(=O)c1ccc(CNc2c(Cl)cccc2C#N)cc1 | -50.6
Cc1cc(C)n(C2CCCN(C(=O)c3ccc(N(C)C)nc3)C2)n1 (stereo unspecified) | -4.26
Cc1cc(C(=O)NCCn2nc3ccccn3c2=O)[nH]n1 | -4.92
O=C(NCC1CC(=O)N(CCc2ccccc2)C1)c1ccon1 (stereo unspecified) | -5.22
Cc1nnc2n1CCN(Cc1csc(-c3cnn(C)c3)n1)C2 | -3.5
CC(C)n1cc(C(=O)N2Cc3ccccc3OC3(CCOCC3)C2)cn1 | 6.61
CN(C)C(=O)COCC1CN(C2CCC2)Cc2ncn(C)c21 (stereo unspecified) | 14.1
c1csc(N2CCN(c3nccn4cnnc34)CC2)n1 | -5.81
CC(CNc1nccc(C(C)C)n1)Oc1cccnc1 (stereo unspecified) | 4.34
CNC(=O)c1c(C)cccc1NCC(=O)Nc1cc(C)nn1C | -0.503
Cc1nn2c(NCC(N)=O)cc(-c3ccccc3)nc2c1C | -10.5
CC(C)c1nc(CN(C)C(=O)CNS(=O)(=O)c2cccs2)no1 | -16.8

SMILES | cytotoxicity at 10 µM [%]
Cc1ccc(C2CSCCN2C(=O)c2ccncc2)cc1 (stereo unspecified) | 2.96
Cc1nn(C)c(C)c1-c1nccnc1CC1CCNCC1 | -2.38
COCCn1ccc2cc(NC(C)=O)ccc21 | -12
CN1CCCC1CCNC(=O)c1ccccc1-n1cnc(CN)c1 (stereo unspecified) | 8.6
COc1cc(C(=O)N2CCC(O)(CN3CCOCC3)C(C)(C)C2)ccn1 (stereo unspecified) | -9.61
Cc1cnn(CC2CCCN2C(=O)c2nccnc2N)c1 (stereo unspecified) | -27.6
O=C(CC1CC1)NCc1cn2c(n1)CN(Cc1nccs1)CC2 | -74.1
COCC(=O)N1CCCC(c2cccc(-n3ccnc3)n2)C1 (stereo unspecified) | -9.69
CCn1cc(NC(=O)c2cccc(OCC(F)(F)F)n2)cn1 | -9.43
Cc1occc1C(=O)N1CCC2(CCN(Cc3ccccn3)C2=O)C1 (stereo unspecified) | -152
O=C(O)C1CCCN1c1nc(-c2ccc(Cl)c(Cl)c2)cc(C(F)(F)F)n1 (stereo unspecified) | 32.1
CCc1ncc2c(n1)CN(Cc1cccc(OCC(N)=O)c1)CC2 | -7.42
Cc1cccc(C2(CNC(C)c3nnc(C)o3)CCCC2)c1 (stereo unspecified) | 6.73
CN(C)CC1(O)CCN(C(=O)c2ccc(-n3cccn3)cc2Cl)C1 (stereo unspecified) | -0.662
O=C(c1cc(Cl)c2c(c1)OCCO2)N1CCCC(n2cncn2)C1 (stereo unspecified) | 1.56
COCC1CN(C(=O)Cc2cccs2)Cc2nnn(CC3CC3)c21 (stereo unspecified) | 5.98
CCN(C)c1ncnc2c1CCN(C(=O)c1ccoc1C)CC2 | -0.675
Cc1nn(C)c2nc(N3CCCCC3c3ccc(F)cc3)sc12 (stereo unspecified) | -7.88
O=C(Cc1ccsc1)N1C[C@@H]2COC[C@]2(COCc2cccnc2)C1 | 2.98
CCC(O)CN1CCN(C(=O)CN(C)c2ccc(Cl)cn2)CC1 (stereo unspecified) | 0.684
COCC1CN(C(=O)Cc2cccc(F)c2)Cc2ccnn2C1 (stereo unspecified) | -73
CCc1sc(-c2nnc(CNCCn3cc(C)cn3)o2)cc1C | -8.75
CCS(=O)(=O)N(C)C1CCN(C(=O)c2cc(C)cc(C)c2)CC1 | 11.5
